A selection: hits, their analogues and other compounds. The true share with any hit is near 3.7%.
eIF4E-4G inh: eIF4E/eIF4G interaction inhibition in translation initiation. TR-FRET eIF4E-eIF4GI(517-606) binding, 2 h. actives 0.37% (n = 220,000). P63073+Q04637. AID 782. inhibition, % at 21.7 µM
EBV gp42 inh: blocks Epstein-Barr virus glycoprotein 42 binding. inhibition, % (tested at 21.74 µM). actives 0.42% (n = 220,000). AID 1085. Fluorescence polarization binding assay, mP read-out; in the data active = inhibition above about 50%
NCF1 inh: blocks human p47phox regulatory protein of NADPH oxidases | P14598 | p47phox/p22phox peptide binding, fluorescence polarization, 2 h | inhibition, % at 24.7 µM | actives 0.53% (n = 220,000)
Target sequence (P14598 whole entry, looked up): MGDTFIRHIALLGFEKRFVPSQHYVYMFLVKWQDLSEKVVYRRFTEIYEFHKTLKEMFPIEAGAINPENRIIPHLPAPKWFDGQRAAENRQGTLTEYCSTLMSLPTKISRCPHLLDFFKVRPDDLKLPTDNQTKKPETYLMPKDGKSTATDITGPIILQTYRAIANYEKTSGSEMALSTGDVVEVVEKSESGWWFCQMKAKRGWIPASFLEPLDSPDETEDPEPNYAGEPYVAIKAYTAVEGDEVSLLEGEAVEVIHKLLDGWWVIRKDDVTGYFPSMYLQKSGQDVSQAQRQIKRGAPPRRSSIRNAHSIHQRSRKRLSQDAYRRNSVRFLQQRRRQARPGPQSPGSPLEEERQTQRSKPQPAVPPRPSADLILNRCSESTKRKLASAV
WT yeast gro inh: growth inhibition of WT yeast, mitochondrial fusion screen. AID 1362. mitochondrial fusion phenotypic screen, WT strain. actives 2.1% (n = 190,000). inhibition, % at 10 µM; in the data active = inhibition above about 58%; tested in S. cerevisiae
14-3-3 Bad PPI: disrupts binding of bovine 14-3-3 zeta to phospho-Bad peptide; P63103; TR-FRET 14-3-3zeta/Dy647-pBad peptide displacement, 1 h; inhibition, % at 21.7 µM; actives 0.71% (n = 220,000); AID 781;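 active = inhibition above about 70%, limit read from the data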
Target sequence (P63103 whole entry, looked up): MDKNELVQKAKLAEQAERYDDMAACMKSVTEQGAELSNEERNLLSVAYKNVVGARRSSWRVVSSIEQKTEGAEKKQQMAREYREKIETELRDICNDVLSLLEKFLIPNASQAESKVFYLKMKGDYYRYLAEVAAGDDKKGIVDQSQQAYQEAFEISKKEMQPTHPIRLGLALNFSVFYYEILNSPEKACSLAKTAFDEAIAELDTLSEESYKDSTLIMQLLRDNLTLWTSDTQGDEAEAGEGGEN
RBBP9 inh: blocks human serine hydrolase RBBP9; recombinant RBBP9, FP-Rh probe fluorescence polarization; inhibition, % at 7.94 µM; actives 0.2% (n = 220,000); AID 1515;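 active = inhibition above the campaign mean of all tested compounds plus 3 SD, cut at about 14% in these data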
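System: RBBP9 protein | Quantity: 2.5 µM RBBP9 dispensing solution, before mixing | Reagent: FP-Rh probe, 375 nM dispensing solution | Timing: Enzyme-compound preincubation 30 min, then probe labeling 45 min, 25 °C | Measured by: Fluorescence polarization | Read-out: % inhibition | Replication: One well per compound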
Each line names hits and unclear results; the compound was inactive in the other large screens.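 Rule for the calls, unless noted: active = inhibition above about 30% (limit read from the data); inactive = the rest.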

CC1CN(c2ccc([N+](=O)[O-])cc2Cl)CCN1 (stereo unspecified)	none
CN(N)N=Nc1nc2c([nH]1)c(=O)n(C)c(=O)n2C	none (no result: WT yeast gro inh)
OC(c1ccccc1)(c1ccccc1)C1CCNCC1	none
CN1C(=O)C(=Cc2ccc(N3CCCCCC3)cc2)C(=O)N(C)C1=O	EBV gp42 inh 84.0 (no result: WT yeast gro inh)
CCOC(=O)[C@@]1(C#N)C(c2ccc(Cl)c(Cl)c2)[C@H](C(N)=O)N2C=C(C(C)=O)C=C[C@H]21 (stereo partly specified)	EBV gp42 inh 101.6
Cc1ccccc1N1C(=O)NC(=O)/C(=C\c2ccc3c(c2)CCCN3Cc2ccccc2)C1=O	EBV gp42 inh 171.2
CCCCCCCSc1cc(OC)c(CCNC)cc1OC	WT yeast gro inh 94.4
Cn1cccc1/C=C1\C(=O)NC(=O)N(CCC2=CCCCC2)C1=O	none
COC(=O)[C@@]1(C#N)[C@@H]2C=CC(C(C)=O)=CN2[C@@H](C(N)=O)[C@@H]1c1ccc(F)cc1	EBV gp42 inh 119.2 (no result: WT yeast gro inh)
CNC(C(=O)c1ccccc1)C(OC)c1ccccc1 (stereo unspecified)	WT yeast gro inh 79.5
O=C1NC(=S)N(Cc2ccco2)C(=O)/C1=C\c1cccs1	eIF4E-4G inh 70.0, EBV gp42 inh 72.3, 14-3-3 Bad PPI 96.7
CC1C(c2cccs2)=[N+]([O-])C(C)(C(=O)c2ccc(Cl)cc2)N1O (stereo unspecified)	none (no result: eIF4E-4G inh, EBV gp42 inh, NCF1 inh, WT yeast gro inh, 14-3-3 Bad PPI)
Cc1cc(NC(=O)CCl)on1	none
COc1cc(CN=Cc2c(O)n(C(C)(C)C)c(=O)[nH]c2=O)cc(OC)c1	none (no result: WT yeast gro inh)
CC(C)C12CN3CCN(CC(C3)C1O)C2 (stereo unspecified)	WT yeast gro inh 59.5
c1ccc(-c2ccc(-c3n(-c4ccccn4)c4ccccc4[n+]3-c3ccccn3)cc2)cc1	NCF1 inh 34.2
CCOC(=O)c1c(C)n(Cc2ccccc2)c2ccc(OCC(O)Cn3nc(C)cc3C)cc12 (stereo unspecified)	WT yeast gro inh 66.1
O=C1NC(=O)N(Cc2ccco2)C(=O)/C1=C/c1ccc(-c2cccc([N+](=O)[O-])c2)o1	EBV gp42 inh 90.6
CCCn1ncc(CN2CCCC(C(=O)c3cccc(OC)c3)C2)c1C (stereo unspecified)	none
N#CCCn1cc(C(=O)NCc2ccccc2)c(-c2ccc3c(c2)OCCO3)n1	none
CCOc1cc(CNCCc2c[nH]c3ccccc23)cc(Cl)c1OCC	WT yeast gro inh 86.2
CCCCCSc1cc(OC)c(CCNC)cc1OC	none
CCOP(=O)(OCC)c1ccc(OP(=O)(c2cccc([N+](=O)[O-])c2)c2cccc([N+](=O)[O-])c2)cc1	none (no result: WT yeast gro inh)
OC(c1ccc(F)cc1)(c1ccc(F)cc1)[C@@H]1CCCN1	NCF1 inh 43.4
CCC(C)NS(=O)(=O)c1ccc(OCC(=O)N2CCN(CC)CC2)cc1 (stereo unspecified)	none
COc1cccc(N2CCN(Cc3ccc(Cl)cc3)CC2)c1	none
Cc1ccc(N2CCN(CCc3ccccc3)CC2)cc1	14-3-3 Bad PPI 82.8
O=C1NC(=O)N(Cc2ccc(F)cc2)C(=O)/C1=C\c1ccc(N2CCCC2)cc1	NCF1 inh 193.4 (no result: WT yeast gro inh)
Cc1nn(C)cc1/C=C1/CC2C3CC=C4CC(O)CCC4(C)C3CCC2(C)C1=O (stereo unspecified)	none (no result: eIF4E-4G inh, EBV gp42 inh, NCF1 inh, WT yeast gro inh, 14-3-3 Bad PPI)
Cc1ccc(-c2nc(N3CCOCC3)s[n+]2-c2ccccc2)cc1	NCF1 inh 38.0
Cn1c(O)c(/C=C2\N=c3ccccc3=C2CCNC(=S)NC2CC2)c(=O)n(C)c1=O	NCF1 inh 38.7 (no result: WT yeast gro inh)
Cc1nc2cc(C(F)(F)F)ccc2n1C1CCN(Cc2nnnn2CCc2ccccc2)CC1	none
CN[C@@H]1C[C@@H](c2ccc(Cl)c(Cl)c2)c2ccccc21	eIF4E-4G inh 98.9
CN1C(=O)C(=Cc2ccc(N3CCOCC3)c([N+](=O)[O-])c2)C(=O)N(C)C1=O	none
CC12CCC3C(CC=C4CC(O)CCC43C)C1C/C(=C\c1ccccc1F)C2=O (stereo unspecified)	WT yeast gro inh 65.0
CCOC(=O)c1c(-n2c(C)cc(C=C3C(=O)NC(=S)NC3=O)c2C)sc2c1CCCC2	WT yeast gro inh 77.6
CN(C)c1nc(-c2ccccc2)[n+](C)s1	none
CCN(CC)c1ccc(/C=C2/C(=O)NC(=O)N(Cc3ccco3)C2=O)cc1	NCF1 inh 167.8
C=CCN1C(=O)/C(=C/c2cccs2)C(=O)NC1=S	none
CCOC(=O)c1c(C)n(Cc2ccccc2)c2ccc(OCC(O)Cn3nc(C)nc3C)cc12 (stereo unspecified)	none
CCOC(=O)[C@]1(C#N)[C@@H]2C=CC(C(N)=O)=CN2[C@@H](C(N)=O)[C@@H]1c1ccc(F)cc1	none (no result: WT yeast gro inh)
Clc1ccccc1CN1CCN(c2ccccc2)CC1	14-3-3 Bad PPI 83.5
COc1ccc(/C=C2/C(=O)NC(=O)N(c3ccccc3)C2=O)cc1CN1C(=O)c2ccccc2C1=O	none (no result: WT yeast gro inh)
C=C(C=O)CC1CC(O)[C@]2(C)OC3CC4OC5C[C@]6(C)O[C@]7(C)CCC8OC9C[C@]%10(C)OC%11C(C)=CC(=O)OC%11CC%10OC9C[C@@H](C)C8OC7CC6O[C@]5(C)CC5OC5C4OC3CC2O1 (stereo partly specified)	WT yeast gro inh 81.9
C=CCN1C(=O)NC(=O)/C(=C\c2ccc(-c3ccccc3[N+](=O)[O-])o2)C1=O	none
COc1cccc(N2CCN(Cc3cccc(Cl)c3)CC2)c1	14-3-3 Bad PPI 79.8
CNC(C(=O)c1ccccc1)C(OC)c1cccc([N+](=O)[O-])c1 (stereo unspecified)	none (no result: WT yeast gro inh)
CCOc1c(Cl)cc(CNCCc2c[nH]c3ccccc23)cc1OC	none
CCOC(=O)C1=C(NC(=S)NC(=O)c2ccccc2)c2ccccc2CC12CCCC2	WT yeast gro inh 72.8
O=C1NC(=O)N(c2ccc(F)cc2)C(=O)/C1=C/c1ccc(N2CCOCC2)cc1	none
Cc1cccc(N2CCN(CCc3ccccc3)CC2)c1C	none
Cn1c(O)c(C(=Nc2ccc(F)cc2)c2ccccc2Cl)c(=O)n(C)c1=O	none (no result: WT yeast gro inh)
Cc1oc(-c2ccccc2)nc1CN1C(=O)C(C)N=C(c2ccccc2F)c2cc(Cl)ccc21 (stereo unspecified)	WT yeast gro inh 79.7
Clc1ccc(N2CCN(Cc3ccccc3Cl)CC2)cc1	none
Cc1nc2cc(F)ccc2n1C1CCN(Cc2nnnn2CCc2ccccc2)CC1	14-3-3 Bad PPI 80.2
Cn1cccc1/C=C1\C(=O)NC(=O)N(Cc2ccccc2Cl)C1=O	EBV gp42 inh 57.8
c1ccc2c(N3CCNCC3)nsc2c1	none
Fc1ccc2c(c1)nnn2C1CCN(Cc2nnnn2C2CCCCC2)CC1	14-3-3 Bad PPI 79.6
CN(C)CC1CSCCC1(O)c1ccc(C(F)(F)F)cc1 (stereo unspecified)	none
CN(C)c1ccc(/C=C2/C(=O)NC(=O)N(Cc3ccco3)C2=O)cc1	NCF1 inh 77.6

Screening data (PubChem BioAssay)
